These results are taken from ChEMBL document CHEMBL4371012, “Development of Macrocyclic Peptides Containing Epoxyketone with Oral Availability as Proteasome Inhibitors” (J Med Chem, 2018).

A short description of data set [1]: Apparent permeability from basolateral to apical side in human Caco2 cells measured at 90 mins time interval by LC-MS/MS analysis. The conditions noted are these: Caco-2. (Caco-2 monolayers are a common model of the intestinal barrier.)
Data set [2] can be described thus: Efflux ratio of apparent permeability in human Caco2 cells measured at 90 mins time interval by LC-MS/MS analysis. The conditions noted are these: Caco-2.
Data set [3] is described as follows: Apparent permeability from apical to basolateral side in human Caco2 cells measured at 90 mins time interval by LC-MS/MS analysis. To be noted: Caco-2.
A further data set has as its system MV4-11. Description: Antiproliferative activity against human MV4-11 cells after 72 hrs by MTS assay. To be noted: MV4-11, 72 h. Type of data set: functional, cell-based. (In general: Formazan colour is commonly taken as a measure of viable cells.)
The test system of another data set is MM1.S. In words: Antiproliferative activity against human MM1S cells after 72 hrs by MTS assay. Type of data set: functional, cell-based.
A short description of data set [4]: Metabolic stability in mouse liver microsomes assessed as parent compound remaining at 100 uM after 5 mins by LC-MS/MS analysis. Type of data set: ADME, Microsome. The conditions noted are these: read-out: Stability. In general terms: Liver microsomes are vesicles of endoplasmic reticulum, rich in cytochrome P450 enzymes.
Data set [5] is described as follows: AUC (0 to t) in ICR mouse at 25 mg/kg, po via gavage after 1 hr by LC-MS/MS analysis. Type of data set: ADME, organism-based. On the set-up: time < 1 hr, dose 25 mg/kg, route oral. The conditions noted are these: in vivo.
Data set [6] addresses T1, Proteasome Macropain subunit MB1 (Homo sapiens, UniProt P28074).
T1 sequence (P28074 whole entry): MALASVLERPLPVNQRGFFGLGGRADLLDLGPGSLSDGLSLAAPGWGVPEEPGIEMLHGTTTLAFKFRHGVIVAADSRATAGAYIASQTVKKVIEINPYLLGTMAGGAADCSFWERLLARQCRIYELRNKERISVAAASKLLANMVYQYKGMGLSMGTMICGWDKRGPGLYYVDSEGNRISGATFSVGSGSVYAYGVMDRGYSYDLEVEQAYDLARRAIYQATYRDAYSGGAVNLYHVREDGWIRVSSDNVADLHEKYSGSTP
In words: Inhibition of human 20S proteasome chymotrypsin-like activity using Suc-Leu-Leu-Val-Tyr-AMC as substrate pretreated for 15 mins followed by substrate addition by fluorescence assay.

Data set [7] in a line: Half life in ICR mouse at 5 mg/kg, iv by LC-MS/MS analysis. The conditions noted are these: in vivo. Type of data set: ADME, organism-based.
Data set [8] in a line: Tmax in ICR mouse at 25 mg/kg, po via gavage by LC-MS/MS analysis. The conditions noted are these: in vivo. Type of data set: ADME, organism-based.
The nature of data set [9]: AUC (0 to t) in ICR mouse at 5 mg/kg, iv after 1 hr by LC-MS/MS analysis. To be noted: in vivo. On the set-up: time < 1 hr, dose 5 mg/kg, route intravenous. Type of data set: ADME, organism-based.
For data set [10], the system named is Mus musculus. Description: In vivo inhibition of 20S proteasome chymotrypsin-like activity in Balb/c mouse blood at 100 mg/kg, po measured at 2 to 24 hrs post dose using LLVY-AMC as substrate by fluorescence assay. Type of data set: functional, organism-based. The gist of the method: (§1)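 BALB/c mice dosed orally in 0.5% CMC-Na vehicle. Blood was sampled at 2 and 24 h after dosing for proteasome chymotrypsin-like activity.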

Data set [11] deals with Mus musculus. Description: In vivo inhibition of 20S proteasome chymotrypsin-like activity in Balb/c mouse blood at 30 mg/kg, po measured at 2 to 24 hrs post dose using LLVY-AMC as substrate by fluorescence assay. Type of data set: functional, organism-based. The gist of the method: as §1
Data set [12] in a line: Oral bioavailability in ICR mouse at 25 mg/kg via gavage by LC-MS/MS analysis. To be noted: in vivo. Type of data set: ADME, organism-based.
A short description of data set [13]: Volume of distribution at steady state in ICR mouse at 5 mg/kg, iv by LC-MS/MS analysis. Type of data set: ADME, organism-based. To be noted: in vivo, read-out: Vdss.
A further data set concerns RPMI-8226. In words: Antiproliferative activity against human RPMI8226 cells after 72 hrs by MTS assay. Type of data set: functional, cell-based. To be noted: RPMI-8226, 72 h.
A short description of data set [14]: Clearance in ICR mouse at 5 mg/kg, iv by LC-MS/MS analysis. Type of data set: ADME, organism-based. To be noted: in vivo.
The nature of data set [15]: Cmax in ICR mouse at 25 mg/kg, po via gavage by LC-MS/MS analysis. Also on record: dose 25 mg/kg, route oral. Type of data set: ADME, organism-based. The conditions noted are these: in vivo.
Data set [16] in a line: Metabolic stability in mouse liver microsomes assessed as parent compound remaining at 100 uM after 30 mins by LC-MS/MS analysis. Type of data set: ADME, Microsome. To be noted: read-out: Stability. A digest of the protocol:
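After the microsomal incubation, the clear supernatant was analysed by ESI LC-MS. The read-out was the relative peak area of each parent compound.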

A short description of data set [17]: AUC (0 to t) in ICR mouse at 30 mg/kg, po via gavage after 1 hr by LC-MS/MS analysis. Type of data set: ADME, organism-based. Also on record: time < 1 hr, dose 30 mg/kg, route oral. To be noted: in vivo.
Data set [18] can be described thus: Tmax in ICR mouse at 30 mg/kg, po via gavage by LC-MS/MS analysis. Type of data set: ADME, organism-based. To be noted: in vivo.
A short description of data set [19]: Cmax in ICR mouse at 30 mg/kg, po via gavage by LC-MS/MS analysis. To be noted: in vivo. Type of data set: ADME, organism-based. Also on record: dose 30 mg/kg, route oral.

As a reminder, the Papp B→A is the apparent permeability from the basolateral to the apical side of a cell layer. The efflux ratio is a quotient of directional permeabilities that is used to spot active efflux. The term Papp A→B denotes the apparent permeability from the apical to the basolateral side of a cell layer. One may read the IC50 as the concentration that gives 50% inhibition. The AUC(0-t) is exposure summed from dosing to a finite time, without extrapolation to infinity. Read a low AUC(0-t) as less exposure. As usually defined, the half-life is how long it takes for the measured level to halve. Lower therefore signals fast loss. In general, Tmax refers to the time at which the peak concentration occurs. In general, bioavailability refers to dose-corrected exposure relative to a reference, in per cent. Usually clearance stands for a measure of how efficiently the substance is removed, as volume per time. As usually defined, the Cmax is the maximum level reached in the sampled fluid or tissue.

Calls of active or inactive are those of the source. No cut-off for these calls is given here.

With `COCCc1ccc(OCC(O)CNC(C)C)cc1` (centres undefined) [METOPROLOL], the Papp B→A at 1.5 h in [1] was 25.9 ×10⁻⁶ cm/s. Further, the efflux ratio at 1.5 h in data set [2] is 0.74. For the same compound, in data set [3], the apical-to-basolateral permeability (Papp A→B) at 1.5 h worked out at 35.2 ×10⁻⁶ cm/s.

`CC[C@H]1OC(=O)[C@H](C)[C@@H](O[C@H]2C[C@@](C)(OC)[C@@H](O)[C@H](C)O2)[C@H](C)[C@@H](O[C@@H]2O[C@H](C)C[C@H](N(C)C)[C@H]2O)[C@](C)(O)C[C@@H](C)C(=O)[C@H](C)[C@@H](O)[C@]1(C)O` [ERYTHROMYCIN]: the Papp B→A at 1.5 h in data set [1] stood at 15.1 ×10⁻⁶ cm/s. In [2], the efflux ratio at 1.5 h is above 79.5. The Papp A→B at 1.5 h in data set [3] was below 0.19 ×10⁻⁶ cm/s.

For `COC[C@@H]1NC(=O)c2ccccc2OCCCCCCOC[C@@H](C(=O)N[C@@H](Cc2ccccc2)C(=O)[C@@]2(C)CO2)NC1=O`, the half-maximal inhibitory concentration (IC50) was 36 nM with MV4-11, 58 nM in the data set with MM1.S, 54 nM in data set [6] and above 100 nM in the data set on RPMI-8226. In addition, in data set [4], the remaining at 5 min, 100 µM was below 5%. For the same compound, the AUC(0-t) at 1 h in data set [5] is 133 ng·h/mL; in data set [9], 1240 ng·h/mL. The same compound had a half-life in data set [7] of 9.6 min. Also, the time to peak (Tmax) in data set [8] is 4.8 min. Also, the inhibition entry in the data set with Mus musculus [10] was “Active”. Further, in the data set with Mus musculus [11], the inhibition entry was “inactive”. Moreover, the bioavailability in [12] was found to be 2.15%. Besides, in [13], the Vd worked out at 0.62 L/kg. In addition, the clearance in [14] was found to be 67.2 mL/min/kg. Further, the peak level in data set [15] (Cmax) was 519 ng/mL.

Consider `COC[C@@H]1NC(=O)c2ccnn2CCCCCCOC[C@@H](C(=O)N[C@@H](Cc2ccccc2)C(=O)[C@@]2(C)CO2)NC1=O`, for which the concentration for half-maximal inhibition (IC50) in the data set with MV4-11 came out at 2 nM; with MM1.S, 3 nM; in [6] it was 16 nM; in the data set with RPMI-8226, 2 nM. The exposure AUC(0-t) at 1 h in data set [5] was found to be 141 ng·h/mL; in data set [9] it was 784 ng·h/mL. The same compound returned a half-life in data set [7] of 6 min. Further, in [16], the remaining at 0.5 h, 100 µM turned out to be 75%. Besides, in data set [8], the Tmax is 4.8 min. Besides, in the data set with Mus musculus [11], the inhibition entry was “Active”. The compound further gave a bioavailability in data set [12] of 3.72%. In addition, in data set [13], the Vd was 0.48 L/kg. Besides, the clearance in [14] amounted to 107 mL/min/kg. Moreover, the Cmax in [15] is 325 ng/mL.

Consider `COC[C@@H]1NC(=O)c2nccn2CCCCCCOC[C@@H](C(=O)N[C@@H](Cc2ccccc2)C(=O)[C@@]2(C)CO2)NC1=O`, for which the concentration for half-maximal inhibition (IC50) with MV4-11 turned out to be 3 nM; in the data set on MM1.S, 1 nM; in data set [6], 14 nM; in the data set on RPMI-8226 it was 3 nM. Moreover, the remaining at 0.5 h, 100 µM in [16] stood at 92%. The compound also returned an AUC(0-t) at 1 h in data set [17] of 58 ng·h/mL. In addition, the time of peak concentration (Tmax) in [18] is 13.2 min. Further, the inhibition entry with Mus musculus [11] was “Active”. The compound further registered a Cmax in [19] of 92 ng/mL.
